These results are taken from ChEMBL document CHEMBL3352487, “Synthesis, antibacterial activity, and biological evaluation of formyl hydroxyamino derivatives as novel potent peptide deformylase inhibitors against drug-resistant bacteria” (Eur J Med Chem, 2014).

Molecules are shown by their SMILES. Converted amounts (≈) assume the structure as drawn.

A short description of data set [1]: Stability of the compound in artificial intestinal juice measured every 2 hrs for 12 hrs by HPLC analysis. The settings on record: simulated gi fluid. The format is physicochemical.
For data set [2], the system named is Staphylococcus epidermidis. In words: Antimicrobial activity against Staphylococcus epidermidis after 24 hrs by broth microdilution method. The format is functional. In outline: (§1)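 Broth microdilution following NCCLS M7-A4; ATCC strains and clinical isolates from a provincial hospital.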
(In general: In broth dilution the organism is exposed to a series of concentrations in liquid medium.)

The nature of data set [3]: Solubility of the compound in artificial intestinal juice measured every 2 hrs for 12 hrs by HPLC analysis. It counts as physicochemical. Particulars: simulated gi fluid.
Data set [4] concerns Escherichia coli. Nature of the data set: Antimicrobial activity against Escherichia coli isolate 1 after 24 hrs by broth microdilution method. The format is functional. Particulars: isolate 1, 24 h. In outline: as §1
In data set [5] the test system is Staphylococcus aureus. Nature of the data set: Antimicrobial activity against methicillin-susceptible Staphylococcus aureus after 24 hrs by broth microdilution method. The format is functional. In outline:
as §1

Data set [6] has as its system Escherichia coli. In words: Antimicrobial activity against Escherichia coli isolate 2 after 24 hrs by broth microdilution method. Particulars: isolate 2, 24 h. It counts as functional. In outline:
as §1

Data set [7] has as its system Staphylococcus aureus. In words: Antimicrobial activity against Staphylococcus aureus after 24 hrs by broth microdilution method. The format is functional. In outline: as §1
A short description of data set [8]: Stability of the compound in artificial gastric juice measured every 2 hrs for 12 hrs by HPLC analysis. Particulars: simulated gi fluid. The format is ADME.
The subject of data set [9] is Staphylococcus aureus. In words: Antimicrobial activity against methicillin-resistant Staphylococcus aureus after 24 hrs by broth microdilution method. It counts as functional. In outline:
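Broth microdilution following NCCLS M7-A4, using ATCC strains and clinical isolates from a provincial hospital.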

Data set [10] is described as follows: Solubility of the compound in artificial gastric juice measured every 2 hrs for 12 hrs by HPLC analysis. It counts as ADME. Particulars: simulated gi fluid.
A short description of data set [11]: Oral bioavailability in Sprague-Dawley rat at 25 mg/kg. The format is ADME, organism-based. Particulars: in vivo.
Data set [12] in a line: AUC (0 to infinity) in Sprague-Dawley rat at 5 mg/kg, iv. Particulars: plasma. More on the design: time infinity, dose 5 mg/kg, route intravenous. The format is ADME, organism-based.
Data set [13] concerns the target T1, hERG (KCNH2) (Homo sapiens, UniProt Q12809). In words: Inhibition of human ERG at 1 uM.
The nature of data set [14]: Half life in Sprague-Dawley rat at 25 mg/kg, po. The format is ADME, organism-based. More on the design: dose 25 mg/kg, route oral. The settings on record: in vivo.
Data set [15] concerns the target T1, hERG (KCNH2). In words: Inhibition of human ERG at 10 uM.
Data set [16] can be described thus: Mean residence time (0 to t) in Sprague-Dawley rat at 25 mg/kg, po. The settings on record: in vivo. The format is ADME, organism-based. Also on record: dose 25 mg/kg, route oral.
A short description of data set [17]: Cmax in Sprague-Dawley rat at 25 mg/kg, po. It counts as ADME, organism-based. More on the design: dose 25 mg/kg, route oral. Particulars: in vivo.
Data set [18] can be described thus: AUC (0 to infinity) in Sprague-Dawley rat at 25 mg/kg, po. Particulars: plasma. More on the design: dose 25 mg/kg, route oral, time infinity. The format is ADME, organism-based.
Data set [19] is described as follows: Clearance in Sprague-Dawley rat at 5 mg/kg, iv. Particulars: in vivo. Also on record: dose 5 mg/kg, route intravenous. It counts as ADME, organism-based.
Data set [20] in a line: Tmax in Sprague-Dawley rat at 25 mg/kg, po. The format is ADME, organism-based. More on the design: dose 25 mg/kg, route oral. Particulars: in vivo.
The nature of data set [21]: Volume of distribution at steady state in Sprague-Dawley rat at 5 mg/kg, iv. It counts as ADME, organism-based. The settings on record: in vivo, read-out: Vdss. Also on record: dose 5 mg/kg, route intravenous.
Data set [22] can be described thus: AUC (0 to t) in Sprague-Dawley rat at 25 mg/kg, po. It counts as ADME, organism-based. More on the design: dose 25 mg/kg, route oral. Particulars: plasma.
Data set [23] can be described thus: AUC (0 to t) in Sprague-Dawley rat at 5 mg/kg, iv. The format is ADME, organism-based. Also on record: dose 5 mg/kg, route intravenous. Particulars: plasma.
Data set [24] in a line: Half life in Sprague-Dawley rat at 5 mg/kg, iv. The format is ADME, organism-based. Also on record: dose 5 mg/kg, route intravenous. The settings on record: in vivo.
A short description of data set [25]: Mean residence time (0 to t) in Sprague-Dawley rat at 5 mg/kg, iv. The format is ADME, organism-based. Particulars: in vivo. Also on record: dose 5 mg/kg, route intravenous.

T1 sequence (Q12809 whole entry): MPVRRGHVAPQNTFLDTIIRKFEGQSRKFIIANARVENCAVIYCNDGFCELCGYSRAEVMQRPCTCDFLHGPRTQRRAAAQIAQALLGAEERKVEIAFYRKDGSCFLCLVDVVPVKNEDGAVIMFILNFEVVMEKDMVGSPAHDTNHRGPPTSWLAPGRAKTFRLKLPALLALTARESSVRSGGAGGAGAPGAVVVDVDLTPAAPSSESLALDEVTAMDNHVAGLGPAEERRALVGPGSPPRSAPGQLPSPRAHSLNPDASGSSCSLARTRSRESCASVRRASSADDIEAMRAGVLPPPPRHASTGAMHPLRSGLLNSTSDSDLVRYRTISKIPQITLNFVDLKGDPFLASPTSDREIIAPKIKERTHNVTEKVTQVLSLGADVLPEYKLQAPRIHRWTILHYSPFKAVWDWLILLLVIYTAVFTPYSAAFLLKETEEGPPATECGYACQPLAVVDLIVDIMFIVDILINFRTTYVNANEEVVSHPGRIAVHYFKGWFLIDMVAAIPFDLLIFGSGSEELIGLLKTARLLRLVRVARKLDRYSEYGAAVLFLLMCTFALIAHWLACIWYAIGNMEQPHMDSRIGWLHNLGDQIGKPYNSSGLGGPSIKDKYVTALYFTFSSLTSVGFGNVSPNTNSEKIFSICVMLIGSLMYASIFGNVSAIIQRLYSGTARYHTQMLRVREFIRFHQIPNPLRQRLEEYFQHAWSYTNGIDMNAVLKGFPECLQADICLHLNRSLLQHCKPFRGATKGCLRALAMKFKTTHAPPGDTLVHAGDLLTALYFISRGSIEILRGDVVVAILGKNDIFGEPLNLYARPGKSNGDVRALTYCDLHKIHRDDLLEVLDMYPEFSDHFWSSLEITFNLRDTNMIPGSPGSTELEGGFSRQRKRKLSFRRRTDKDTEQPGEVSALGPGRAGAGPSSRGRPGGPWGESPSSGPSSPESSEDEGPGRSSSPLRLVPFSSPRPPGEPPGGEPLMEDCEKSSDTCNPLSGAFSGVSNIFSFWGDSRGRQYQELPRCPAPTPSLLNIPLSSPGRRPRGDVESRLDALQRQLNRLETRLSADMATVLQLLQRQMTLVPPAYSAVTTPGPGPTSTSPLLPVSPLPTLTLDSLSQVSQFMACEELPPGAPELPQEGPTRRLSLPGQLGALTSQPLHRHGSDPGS

A word on the MIC: it is the smallest concentration in the dilution series that meets the test's criterion for growth inhibition. A high value points to a less susceptible organism. Consider `CCCC[C@H](CN(O)C=O)C(=O)N1CC=C[C@H]1C(=O)Nc1ccc(F)cn1`, for which the Stability entry in data set [1] and in data set [8] was “Stable” throughout. The minimal inhibitory concentration (MIC) in data set [2] was 0.5 µg/mL (≈ 1.32 µM); with Escherichia coli [4], more than 64 µg/mL; against Staphylococcus aureus [5], 1 µg/mL (≈ 2.64 µM); against Escherichia coli [6] it was 64 µg/mL (≈ 169 µM); in the data set with Staphylococcus aureus [7] it was 0.5 µg/mL (≈ 1.32 µM); against Staphylococcus aureus [9], 0.25 µg/mL (≈ 0.661 µM). Also, the solubility entry in [3] and in [10] was “soluble” in each case.

One may read the bioavailability as dose-corrected exposure relative to a reference, in per cent. A word on the AUC(0-inf): it is the area under the concentration-time curve extrapolated to infinity. One may read the inhibition as the share of the control response that was lost under treatment. Low values mean little suppression, high ones strong suppression. The term half-life denotes the time in which the quantity being followed falls by half. What is called MRT last is the average time that molecules of a dose stay in the body. In general, Cmax refers to the maximum level reached in the sampled fluid or tissue. What is called clearance is a measure of how efficiently the substance is removed, as volume per time. By Tmax is commonly meant the time at which the peak concentration occurs. The term AUC(0-t) denotes the area under the concentration-time curve up to a stated or last time point. As to `CCCC[C@H](CN(O)C=O)C(=O)N1CC=C[C@H]1C(=O)Nc1ncc(C)s1`, in data set [11], the bioavailability is 88.7%. Also, the Stability result in data set [1] and in [8] was “Stable” each time. Besides, the AUC(0-inf) in data set [12] was 4930 ng·h/mL; in data set [18], 21900 ng·h/mL. Also, testing at 1 µM at hERG (KCNH2) [13] gave an inhibition of 5.7%. For the same molecule, the half-life was 2.56 h in [14] and 4.08 h in [24]. In addition, the minimum inhibitory concentration (MIC) is 0.25 µg/mL (≈ 0.657 µM) in data set [2]; 32 µg/mL (≈ 84.1 µM) against Escherichia coli [4]; 0.25 µg/mL (≈ 0.657 µM) with Staphylococcus aureus [5]; 16 µg/mL (≈ 42.1 µM) in the data set on Escherichia coli [6]; 0.0625 µg/mL (≈ 0.164 µM) against Staphylococcus aureus [7]; 0.125 µg/mL (≈ 0.329 µM) against Staphylococcus aureus [9]. The molecule also came in with an inhibition at 10 µM against hERG (KCNH2) [15] of 5.5%. The mean residence time MRT last in data set [16] turned out to be 2.45 h; in data set [25] it was 0.952 h. The solubility result in data set [3] and in data set [10] was “soluble” each time. In data set [17], this molecule came in with a Cmax of 12400 ng/mL. This molecule also gave a clearance in data set [19] of 17 mL/min/kg. Besides, the time of peak concentration (Tmax) in [20] amounted to 0.625 h. The Vd in data set [21] was 1.01 L/kg. Moreover, the AUC(0-t) in data set [22] was 21800 ng·h/mL; in data set [23] it was 4920 ng·h/mL.
